Rows were chosen to be rich in hits. Some 1.9% of all compounds tested hit in one or more screens of this group.
Tn6 DDE FP = inhibitors of Tn6 peptide binding to fibrin DD(E), primary screen, biochemical, fluorescence polarization, human fibrin, Tn6 probe; inhibition, % at 8.3 µM; 0.21% of 370,000 active; AID 720509, 2013; Fibrin DD(E) TRITC-Tn6 fluorescence polarization displacement; Fibrinogen beta chain (Homo sapiens), P02675;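 active = inhibition above a per-campaign cutoff: mean of compounds within control limits plus 3 SD, cut at about 15% in these data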;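 note: 0% = median of all compound wells on the plate and 100% = blocking peptide control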
Target sequence (P02675 whole entry, looked up): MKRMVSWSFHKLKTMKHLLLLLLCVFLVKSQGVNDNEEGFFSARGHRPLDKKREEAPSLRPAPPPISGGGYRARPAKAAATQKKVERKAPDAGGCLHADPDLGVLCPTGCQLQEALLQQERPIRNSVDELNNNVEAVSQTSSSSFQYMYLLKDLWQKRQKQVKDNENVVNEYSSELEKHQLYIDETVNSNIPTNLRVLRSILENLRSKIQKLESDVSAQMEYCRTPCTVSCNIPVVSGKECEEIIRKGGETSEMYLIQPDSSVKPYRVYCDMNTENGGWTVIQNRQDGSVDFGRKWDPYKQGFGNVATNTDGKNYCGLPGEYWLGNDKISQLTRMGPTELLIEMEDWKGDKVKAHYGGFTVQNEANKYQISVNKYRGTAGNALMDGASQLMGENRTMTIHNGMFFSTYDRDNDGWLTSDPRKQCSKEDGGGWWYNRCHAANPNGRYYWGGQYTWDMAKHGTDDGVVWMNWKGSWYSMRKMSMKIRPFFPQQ
UHRF1 binding = UHRF1 methylated DNA binding inhibitors, primary screen, counter-screen for MBD2 inhibitor project, biochemical, TR-FRET, human UHRF1, single concentration; E3 ubiquitin-protein ligase UHRF1 (Homo sapiens), Q96T88; UHRF1 binding to methylated oligo; inhibition, % at 4.4 µM; 0.75% of 370,000 active; in the data active = inhibition above about 21%;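 note: UHRF1 SRA domain binding a hemimethylated CpG hairpin DNA probe; 0% = median of test compound wells and 100% = reference inhibitor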
LEDGF integ inh = blockers of LEDGF/p75-dependent integrase strand transfer – biochemical, TR-FRET, high throughput, primary screen | HIV-1 integrase (with human LEDGF/p75) | TR-FRET IN-LEDGF/p75 DNA integration, Eu/Cy5 | inhibition, % at 3.7 µM | 0.64% of 370,000 active;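 active = inhibition above the screen-wide mean plus 3 SD, cut at about 13% in these data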;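 note: signal is the Cy5 over europium emission ratio at 671 and 618 nm; 0% = plate median of compound wells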
MBD2 DNA inh = inhibitors of MBD2 binding to methylated DNA, primary screen, biochemical, TR-FRET, DNA-binding domain, human. 0.31% of 370,000 active. MBD2 binding to methylated oligonucleotide. inhibition, % at 4.4 µM; in the data active = inhibition above about 13%
Tn7 DDE FP = inhibitors of Tn7 peptide binding to fibrin DD(E), primary screen, biochemical, fluorescence polarization, human fibrin, Tn7 probe; FP displacement of FITC-Tn7 peptide from fibrin DD(E); 0% = median of compound wells per plate; inhibition, % at 8.3 µM; 0.13% of 370,000 active; Fibrinogen beta chain (Homo sapiens), P02675;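 active = inhibition above the mean of compounds falling within the control limits plus 3 SD of them, cut at about 14% in these data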;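 note: 0% = plate median of compound wells and 100% = 10 µM Aha-Tn7 peptide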
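Measure: % inhibition scaled between sample-field median and high-control FP; Test system: human fibrin DD(E); Quantity: 2 µM final DD(E) protein; Doses: one dose, 8.3 µM nominal; Schedule: compound with protein 10 min, then 3 h after probe, room temperature; Detection: fluorescence polarization; Medium: Tris buffer with calcium and detergent, pH 7.8.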
TDP2 absorb = human TDP2 enzyme inhibitors, primary screen, biochemical, epi absorbance, recombinant enzyme | Tyrosyl-DNA phosphodiesterase 2 (Homo sapiens), O95551 | T5PNP hydrolysis, p-nitrophenol absorbance 415 nm | inhibition, % at 12.8 µM | 0.34% of 370,000 active;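 active = inhibition above the mean of all tested compounds plus 3 SD, set per campaign, cut at about 25% in these data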;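 note: 0% = DMSO with enzyme and 100% = buffer with substrate but no TDP2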
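System – recombinant human TDP2 · Quantity – TDP2 enzyme at 120 nM final · Doses – single concentration, 12.8 µM nominal, with 1% DMSO · Incubation – 2 h at 37 °C · Measured by – epi absorbance of p-nitrophenol freed from T5PNP by hydrolysis · Read-out – % inhibition relative to enzyme-containing and enzyme-free wells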
IN multimer act = HIV-1 IN multimer formation enhancers, counter-screen for LEDGF/p75 integration inhibitor project, biochemical, TR-FRET; 17% of 2,000 active; activation, % at 7.7 µM; TR-FRET HIV-1 integrase multimerization; shares compounds with LEDGF integ inh; in the data active = activation above about 8.9%
TR-FRET interf = TR-FRET optical interference artefacts, confirmation, artefact control for LEDGF/p75-dependent integration inhibitor project, biochemical, HIV-1 IN multimerization; shares compounds with LEDGF integ inh; TR-FRET optical interference counterscreen; inhibition, % at 7.7 µM; 2,000 tested, under 10 active; AID 1053135, 2014;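 active = inhibition above the mean over all tested compounds plus 3 SD, which no compound reached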;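 note: 0% = integrase with antibodies and DMSO and 100% = antibodies without integrase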
IN-LEDGF confirm = inhibitors of HIV-1 IN-LEDGF/p75 DNA integration, confirmation, biochemical, TR-FRET; shares compounds with LEDGF integ inh; TR-FRET LEDGF/p75-dependent HIV-1 integration; inhibition, % at 3.7 µM; 36% of 2,000 active; AID 1053136, 2014; in the data active = inhibition above about 14%
Starred values were filed as active, the others as inactive; x = no result given.

SMILES | Tn6 DDE FP | UHRF1 binding | LEDGF integ inh | MBD2 DNA inh | Tn7 DDE FP | TDP2 absorb | IN multimer act | TR-FRET interf | IN-LEDGF confirm
CC(=NCCc1ccccc1)C1=C(O)CSC1=O | -1 | 4 | -3 | -4 | -4 | -5 | x | x | x
COc1cccc(NC(=O)CN(C)C(=O)Cc2ccc3c(c2)OCCO3)c1 | 1 | -2 | 92* | 2 | 2 | -3 | -2 | 8 | -2
O=C1/C(=C\c2ccco2)NC(=S)N1c1ccccc1 | 0 | 4 | 16* | -4 | -2 | -4 | 0 | -1 | 17*
COC(=O)C1=C(C)N(C)C(=NCc2ccc(OC)cc2)NC1c1ccc(F)cc1 (centres undefined) | 0 | -1 | 0 | 2 | 2 | 9 | x | x | x
COc1ccc(N(C(C)C(=O)N/N=C/c2cccnc2)S(C)(=O)=O)cc1 (centres undefined) | -1 | 1 | 35* | 1 | -3 | 9 | 0 | -1 | 2
O=C(NCc1ccccc1)[C@@H]1CCCN1C(=O)[C@H]1CCCN1C(=O)c1cccs1 | -3 | 3 | 3 | 3 | 7 | -11 | x | x | x
CCOC(=O)c1cc2c(nc1NC(=S)Nc1ccccc1)CC(C)(C)OC2 | 0 | 1 | 18* | 0 | 3 | 8 | 2 | -8 | 3
O=S1(=O)c2c(cccc2N2CCC[C@@H]2CO)O[C@@H]2CCN1C2 | 5 | 9 | -9 | 7 | -4 | -3 | x | x | x
C[C@H](CO)N1C[C@H](C)[C@@H](CN(C)S(=O)(=O)c2cccs2)Oc2c(NC(=O)Nc3ccccc3)cccc2C1=O | 1 | 4 | -2 | 2 | -1 | -8 | x | x | x
CCN(CC)c1cc(Oc2ccccc2)ncn1 | 2 | 1 | 47* | -3 | 1 | 5 | 1 | -5 | -6
Clc1cccc(-c2ccc(C=Nc3ccc(N4CCOCC4)cc3)o2)c1 | 2 | -2 | 24* | -1 | -2 | 13 | 8 | -40 | 9
C=CC[C@]12C[C@@]3(O[C@H](c4ccccn4)N=C3C[C@H](c3ccc(OC)cc3)[C@H]1C)N(C1CCN(Cc3ccccc3)CC1)C2=O | 8 | 2 | 1 | 5 | 1 | 2 | x | x | x
O=C(CN(Cc1ccccc1)S(=O)(=O)c1ccc(F)cc1)NCCC1=CCCCC1 | -13 | 4 | 4 | 2 | -4 | -12 | x | x | x
CCCNC(=O)C1(C)CCN(CCC(=O)c2ccc(Br)cc2)C1 (centres undefined) | -4 | 3 | 63* | -7 | -4 | -2 | 0 | -1 | 0
O=C(OCc1cn(Cc2ccccc2F)nn1)N1CCOCC1 | -7 | 7 | -3 | 7 | -4 | -12 | x | x | x
Nc1ccccc1N1C(=O)c2cccc3cccc(c23)C1=O | -4 | -6 | 2 | -6 | -7 | 18 | x | x | x
NS(=O)(=O)c1ccc(N/N=C/c2ccc(O)c(O)c2O)c([N+](=O)[O-])c1 | -9 | 8 | 72* | -6 | 1 | -8 | 33* | -167 | 85*
CC(C)(C)c1ccc(S(=O)(=O)/N=C2\C=C(NS(=O)(=O)c3ccccc3)C(=O)c3ccccc32)cc1 | -4 | -6 | 16* | -9 | 2 | 22 | -1 | 5 | -6
O=C(CCC1CCCCC1)Nc1nccs1 | 5 | -1 | 21* | 1 | 2 | 1 | 0 | 0 | -4
COc1ccc(C(C)=O)c2c(O)cccc12 | -8 | 7 | 3 | 0 | 4 | 3 | x | x | x
C=CCSc1nc2sc3c(c2c(=O)n1-c1ccc(C)cc1)CCN(C)C3 | -7 | 2 | 34* | 3 | 0 | 15 | -1 | 5 | -5
O=C1C(=Cc2cccs2)CCc2ccccc21 | 2 | -1 | 5 | -2 | -4 | 0 | x | x | x
CCN(CC)c1ccc(C=Nc2ccc(N(C)C)cc2)c(O)c1 | 7 | 11 | 34* | -6 | -1 | 19 | 13* | -45 | 4
O=C(c1ccc2c(c1)[nH]c(=S)n1c3ccccc3nc21)N1CCN(c2cccc(Cl)c2)CC1 | -2 | 0 | 1 | 2 | -1 | 21 | x | x | x
O=C(/C=C/c1ccco1)N1CCc2ccccc21 | 2 | -2 | 4 | -1 | -5 | -8 | x | x | x
SMILES | Tn6 DDE FP | UHRF1 binding | LEDGF integ inh | MBD2 DNA inh | Tn7 DDE FP | TDP2 absorb | IN multimer act | TR-FRET interf | IN-LEDGF confirm
COc1ccc(N2C(=O)c3[nH]nc(-c4ccccc4)c3C2c2cccc(C(F)(F)F)c2)cc1 (centres undefined) | 2 | 5 | -1 | 5 | -1 | -9 | x | x | x
Cc1[nH]c2ccccc2c1CC(=O)Nc1ccc(Nc2ccncc2)cc1 | 1 | 2 | 2 | 0 | -4 | 1 | x | x | x
CCOC(=O)N1CCN(C(=O)CCc2ccccc2)CC1 | 4 | 3 | 56* | -6 | 2 | 1 | 6 | -29 | 0
CC(=O)N1CCc2c(sc(NC(=O)C3CC3)c2-c2nc3ccccc3s2)C1 | 3 | -7 | 3 | -1 | 3 | 8 | x | x | x
CCOC(=O)N1CCN(C(=O)c2ccc3nc4ccc(Cl)cc4c(=O)n3c2)CC1 | -4 | 1 | 18* | -4 | -11 | -23 | 1 | -3 | 0
COC(=O)C1=CN(c2ccc(OC)cc2)C(N)=C(C#N)C1c1cccc2ccccc12 (centres undefined) | -8 | 9 | 3 | 4 | -3 | 9 | x | x | x
COC(=O)\C(C(C)=O)=C(/C=C/C=C/C=C/N(C)C)N(C)C | 8 | 55* | 56* | 11 | 2 | 6 | 8 | -43 | 59*
